Measured values: ChEMBL document CHEMBL4340525, “Tumor-Targeted Delivery of 6-Diazo-5-oxo-l-norleucine (DON) Using Substituted Acetylated Lysine Prodrugs” (J Med Chem, 2019)

Columns and labels:
[1] = Tmax in CES1-deficient C57BL/6 mouse jejunum implanted with mouse EL4 cells assessed as 6-diazo-5-oxo-L-norleucine level at 3.2 mg/kg, sc administered as single dose by LC-MS/MS analysis; assay type: ADME, organism-based; conditions: in vivo
Method in brief: (§1)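 Male and female C57BL/6 CES1-/- mice, 6–8 weeks old, carried flank EL4 tumours from SC injection of 1 × 10^6 cells in PBS. Dosing began at about 400 mm3 mean tumour volume. Each mouse got one SC dose of 3.2 mg/kg (1 mg/kg DON equivalent) in ethanol/Tween 80/saline 5:10:85. Plasma, jejunum and tumour were taken at set times, n = 3 per time point. Prodrug and dabsyl-derivatised DON were measured by LC-MS/MS. Noncompartmental analysis: Cmax and Tmax observed, AUClast by log-linear trapezoidal rule.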

[2] = Stability of the compound in wild-type C57BL/6 mouse plasma assessed as de-esterification of carboxyl ester measured after 60 mins by HRMS analysis; assay type: ADME, cell-free; conditions: 1 h
Histone deacetylase 2 = Histone deacetylase 2 (Homo sapiens, UniProt Q92769); assay: Stability of the compound assessed as recombinant human HDAC2-mediated compound hydrolysis by measuring parent compound remaining at 1 uM measured after 3 hrs by UHPLC-MS analysis; assay type: ADME
Sequence of Histone deacetylase 2 (Q92769 whole entry): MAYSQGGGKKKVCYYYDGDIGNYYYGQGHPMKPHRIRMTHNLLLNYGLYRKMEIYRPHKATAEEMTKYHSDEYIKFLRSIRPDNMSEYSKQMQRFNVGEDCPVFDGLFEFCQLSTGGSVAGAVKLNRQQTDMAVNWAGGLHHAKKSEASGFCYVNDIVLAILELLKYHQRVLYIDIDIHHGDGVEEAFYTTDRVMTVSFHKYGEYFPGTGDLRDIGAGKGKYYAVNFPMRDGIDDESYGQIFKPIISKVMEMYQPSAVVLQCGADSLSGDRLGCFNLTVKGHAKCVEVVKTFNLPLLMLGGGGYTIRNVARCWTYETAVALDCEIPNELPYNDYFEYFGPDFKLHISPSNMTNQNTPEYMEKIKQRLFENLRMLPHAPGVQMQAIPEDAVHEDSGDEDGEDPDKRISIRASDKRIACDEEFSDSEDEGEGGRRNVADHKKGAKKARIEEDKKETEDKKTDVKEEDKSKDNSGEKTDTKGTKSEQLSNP
Method in brief: (§2)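 Compound at 1 µM was incubated at 37 °C with shaking in 50 mM MES pH 6 with 5 mM DTT. Recombinant human enzyme final levels: HDAC2 10 µg/mL, cathepsin B 1 µg/mL, cathepsin L 0.1 µg/mL, alone or cathepsins B+L combined. Aliquots were quenched in methanol with losartan at 0.25, 0.5, 1 and 3 h. Parent remaining by Q-TOF LC-MS.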

[3] = Stability in human plasma assessed as parent compound remaining at 20 uM measured after 1 hr by LC-MS/MS analysis
[4] = Stability in human plasma suspended with human P493B cells at 20 uM by LC-MS/MS analysis; assay type: ADME; conditions: TDE = time-dependent effect
Method in brief: (§3)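 Cells were grown in RPMI 1640 with 10% FBS, washed in DPBS and resuspended in human plasma at 10 million cells/mL. After 5 min preincubation at 37 °C, compound was added at 20 µM final for 1 h. The mix was centrifuged at 10 000g and the washed pellet and plasma were quantified separately. DON was read by LC-MS/MS after dabsyl chloride derivatisation, intact prodrug directly. Standard curves were made in naive cells or plasma.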

[5] = Tmax in CES1-deficient C57BL/6 mouse plasma implanted with mouse EL4 cells assessed as 6-diazo-5-oxo-L-norleucine level at 3.2 mg/kg, sc administered as single dose by LC-MS/MS analysis; assay type: ADME, organism-based; conditions: in vivo; method in brief: as §1
Cathepsin B = Cathepsin B (Homo sapiens, UniProt P07858); assay: Stability of the compound assessed as recombinant human cathepsin B-mediated compound hydrolysis by measuring parent compound remaining at 1 uM measured after 3 hrs by UHPLC-MS analysis; assay type: ADME; method in brief: as §2
[6] = Drug level in human P493B cells suspended in human plasma assessed as tumor cell to plasma ratio by measuring 6-diazo-5-oxo-L-norleucine formation at 20 uM measured after 1 hr by LC-MS/MS analysis relative to 6-diazo-5-oxo-L-norleucine alone; assay type: ADME, cell-based; method in brief: as §3
[7] = Prodrug conversion in human plasma suspended with human H69 cells assessed as 6-diazo-5-oxo-L-norleucine formation at 20 uM measured after 1 hr by LC-MS/MS analysis; assay type: ADME, cell-free; method in brief: as §3
[8] = Tmax in CES1-deficient C57BL/6 mouse plasma implanted with mouse EL4 cells at 3.2 mg/kg, sc administered as single dose by LC-MS/MS analysis; assay type: ADME, organism-based; method in brief: as §1
[9] = Prodrug conversion in human DU4475 cells suspended in human plasma assessed as 6-diazo-5-oxo-L-norleucine formation at 20 uM measured after 1 hr by LC-MS/MS analysis; assay type: ADME, cell-based; conditions: du-4475, 1 h; method in brief: as §3
[10] = Tmax in CES1-deficient C57BL/6 mouse tumor implanted with mouse EL4 cells at 3.2 mg/kg, sc administered as single dose by LC-MS/MS analysis; assay type: ADME, organism-based, Neoplasm; method in brief: as §1
[11] = Cmax in CES1-deficient C57BL/6 mouse jejunum implanted with mouse EL4 cells at 3.2 mg/kg, sc administered as single dose by LC-MS/MS analysis; assay type: ADME, organism-based; set-up: dose 3.2 mg/kg, route subcutaneous; conditions: in vivo, BLD = below limit of detection; method in brief: as §1
[12] = Cmax in CES1-deficient C57BL/6 mouse plasma implanted with mouse EL4 cells assessed as 6-diazo-5-oxo-L-norleucine level at 3.2 mg/kg, sc administered as single dose by LC-MS/MS analysis; assay type: ADME, organism-based; set-up: dose 3.2 mg/kg, route subcutaneous; conditions: in vivo; method in brief: as §1
[13] = Stability of the compound in wild-type C57BL/6 mouse plasma measured after 60 mins by UHPLC-MS analysis; assay type: ADME, cell-free; conditions: 1 h
Procathepsin L = Procathepsin L (Homo sapiens, UniProt P07711); assay: Stability of the compound assessed as recombinant human cathepsin L-mediated compound hydrolysis by measuring parent compound remaining at 1 uM measured after 3 hrs by UHPLC-MS analysis; assay type: ADME; method in brief: as §2
Sequence of Procathepsin L (P07711 whole entry): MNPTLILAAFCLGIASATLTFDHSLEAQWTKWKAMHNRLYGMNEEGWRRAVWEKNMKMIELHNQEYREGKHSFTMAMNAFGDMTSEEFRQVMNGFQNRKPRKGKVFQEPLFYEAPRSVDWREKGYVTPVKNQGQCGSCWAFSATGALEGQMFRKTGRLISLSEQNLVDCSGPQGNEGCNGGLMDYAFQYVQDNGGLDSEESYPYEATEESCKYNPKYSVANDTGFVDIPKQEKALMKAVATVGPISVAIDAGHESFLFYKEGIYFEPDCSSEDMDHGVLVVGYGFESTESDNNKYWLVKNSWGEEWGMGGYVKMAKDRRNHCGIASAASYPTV

[14] = Drug level in mouse EL4 cells implanted in CES1-deficient C57BL/6 mouse assessed as tumor cell to plasma ratio at 3.2 mg/kg, sc administered as single dose measured after 1 hr by LC-MS/MS analysis; assay type: ADME, organism-based
[15] = Stability in human liver microsomes assessed as parent compound remaining at 1 uM measured after 1 hr by LC-MS/MS analysis; assay type: ADME, Microsome; conditions: read-out: Stability
Method in brief: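 Human liver microsomes (0.2 mg/mL protein) or S9 fraction (0.5 mg/mL) were incubated with prodrug at 1 µM final, 37 °C, 1 h with shaking. Reactions were quenched in triplicate with three volumes acetonitrile containing losartan. Parent remaining was taken from analyte/internal-standard peak-area ratio by UHPLC-MS/MS.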

[16] = AUC (0 to t) in CES1-deficient C57BL/6 mouse plasma implanted with mouse EL4 cells assessed as 6-diazo-5-oxo-L-norleucine level at 3.2 mg/kg, sc administered as single dose by LC-MS/MS analysis; assay type: ADME, organism-based; conditions: in vivo; method in brief: as §1
[17] = AUC (0 to t) in CES1-deficient C57BL/6 mouse jejunum implanted with mouse EL4 cells assessed as 6-diazo-5-oxo-L-norleucine level at 3.2 mg/kg, sc administered as single dose by LC-MS/MS analysis; assay type: ADME, organism-based; conditions: in vivo; method in brief: as §1
[18] = Stability in swine plasma assessed as parent compound remaining at 20 uM measured after 1 hr by LC-MS/MS analysis; conditions: Sus scrofa, pig
[19] = (§4) Antiproliferative activity against human P493B cells measured after 72 hrs by CellTiter 96 aqueous one solution cell proliferation assay; assay type: functional, cell-based
Method in brief: (§5)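 P493B lymphoma cells seeded at 20 000 cells/well in growth medium. DMSO stocks added as a 1:10 serial dilution, final 0.2% DMSO. Cells grown 72 h with compound, then given CellTiter 96 AQueous reagent for 2 h and read by absorbance at 490 nm. EC50 obtained by nonlinear regression of log-transformed data.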

Homo sapiens = organism: Homo sapiens; assay: as §4; assay type: functional, cell-based; method in brief: as §5
[20] = Prodrug conversion in human H69 cells suspended in human plasma assessed as 6-diazo-5-oxo-L-norleucine formation at 20 uM measured after 1 hr by LC-MS/MS analysis; assay type: ADME, cell-based; conditions: nci-h69, 1 h; method in brief: as §3

For `CC(=O)NCCCC[C@H](NC(=O)C12CC3CC(CC(C3)C1)C2)C(=O)N[C@@H](CCC(=O)C=[N+]=[N-])C(=O)OC(C)C`, the Tmax [1] was 30 min, the Stability [2] was “Unstable” and the Stability (Histone deacetylase 2) was greater than 95%. For the same compound, the Stability [3] was 107%, the Stability [4] was “Tde” and the Tmax [5] was 30 min. The Stability (Cathepsin B) was 64%, the “fold change (FC)” value [6] was 55 and the Drug metabolism [7] was 0.25 to 0.5 µM. It also gave a Tmax [8] of 15 min, a Drug metabolism [9] of 11.8 µM and a Tmax [10] of 30 min. For the same compound, the Cmax [11] was “Bld”, the Cmax [12] was 440 nM and the Stability [13] was “Unstable”. The Stability (Procathepsin L) was 36%, the Kp at 1 h [14] was 16 and the remaining at 1 h, 1 µM [15] was 100%. For the same compound, the AUCt [16] was 1.06 µM·h, the AUCt [17] was 0.45 nmol·h/g and the Stability [18] was 108%. The EC50 [19] was 5 µM, the Activity (Homo sapiens) was “Dose-dependent effect” and the Drug metabolism [20] was 9.95 µM.
